pIC50, pKi: −log10 of the molar value. The source made the active and inactive calls. The rule behind the calls is not given here.
Assays:
Adenosine receptor A2a [1] = target: T1, Adenosine receptor A2a (Homo sapiens, UniProt P29274); experiment: Displacement of [3H]ZM241385 from A2A receptor in human HeLa cell membranes at 10 uM after 30 mins by beta-scintillation counting method
Adenosine receptor A2a [2] = target: T1, Adenosine receptor A2a; experiment: Displacement of [3H]ZM241385 from A2A receptor in human HeLa cell membranes after 30 mins by beta-scintillation counting method
SH-SY5Y = experiment: Cytoprotection against 6-OHDA-induced neurotoxicity in human SH-SY5Y cells assessed as reduction in 6-OHDA-induced cell viability decrease at 0.15 uM preincubated for 3 hrs followed by 6-OHDA addition measured after 24 hrs by resazurin dye based assay relative to control; format: functional
Summary of the method: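 Human SH-SY5Y cells seeded 2.5 x 10^4/well in phenol-red-free DMEM with 1% FBS and 10 µM retinoic acid for 72 h to differentiate. Compound (0.1% v/v DMSO) pretreatment 3 h, then freshly prepared 20 µM 6-OHDA in saline/0.007% ascorbic acid for 24 h. Resazurin (0.02 mg/mL final) added for 2 h as the viability read-out.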

Adenosine receptor A2a [3] = target: T1, Adenosine receptor A2a; experiment: Antagonist activity at human A2A receptor expressed in CHO cells assessed as inhibition of NECA-stimulated cAMP accumulation at 100 nM preincubated for 15 mins followed by NECA addition measured after 15 mins by enzyme immunoassay; format: functional, cell-based
Summary of the method: (§1)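 CHO cells stably transfected with human A2A receptor, seeded 10^4 cells/well 24 h before assay. Washed in DMEM/F-12 with 25 mM Hepes pH 7.4, then switched to the same buffer plus 20 µM rolipram. Compound preincubated 15 min at 37 °C, NECA added at several concentrations for 15 min at 37 °C. cAMP measured by enzyme immunoassay.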

Adenosine receptor A2a [4] = target: T1, Adenosine receptor A2a; experiment: Displacement of [3H]ZM241385 from A2A receptor in human HeLa cell membranes at 30 uM after 30 mins by beta-scintillation counting method relative to control
[5] = target: T2, Amine oxidase [flavin-containing] B (Homo sapiens, UniProt P27338); experiment: Inhibition of recombinant human MAO-B expressed in baculovirus infected BTI insect cells using tyramine as substrate preincubated for 30 mins followed by substrate addition measured after 60 mins by amplex red reagent based fluorescence assay
T2 sequence (P27338 whole entry): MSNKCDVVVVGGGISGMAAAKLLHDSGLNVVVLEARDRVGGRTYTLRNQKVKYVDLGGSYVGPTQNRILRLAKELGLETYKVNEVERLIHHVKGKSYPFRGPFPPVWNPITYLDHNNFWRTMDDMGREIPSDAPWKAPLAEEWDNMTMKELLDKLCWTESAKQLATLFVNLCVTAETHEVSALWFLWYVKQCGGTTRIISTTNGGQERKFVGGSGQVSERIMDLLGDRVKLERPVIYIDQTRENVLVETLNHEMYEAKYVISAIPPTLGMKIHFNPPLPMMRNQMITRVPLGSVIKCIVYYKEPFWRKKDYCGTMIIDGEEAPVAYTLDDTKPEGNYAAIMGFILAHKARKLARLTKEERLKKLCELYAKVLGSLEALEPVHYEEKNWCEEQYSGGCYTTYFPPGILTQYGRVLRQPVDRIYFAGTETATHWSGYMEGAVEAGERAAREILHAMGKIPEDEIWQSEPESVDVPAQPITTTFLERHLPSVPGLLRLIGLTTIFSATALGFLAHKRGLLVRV
Summary of the method: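 Recombinant human MAO-B, final 1 U/mL, in 50 mM Tris-HCl pH 7.5 with 0.05% CHAPS and 1% DMSO. Compounds dosed acoustically over 10^-9 to 10^-4 range, preincubated 30 min at room temperature. Interference controlled without enzyme, with added H2O2.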

[6] = target: T2, Amine oxidase [flavin-containing] B; experiment: Inhibition of recombinant human MAO-B expressed in baculovirus infected BTI insect cells using tyramine as substrate preincubated for 30 mins followed by substrate addition measured after 60 mins in presence of Triton X-100 by amplex red reagent based fluorescence assay; conditions: 1 h
[7] = target: T2, Amine oxidase [flavin-containing] B; experiment: Inhibition of recombinant human MAO-B expressed in baculovirus infected BTI insect cells at 30 uM using tyramine as substrate preincubated for 30 mins followed by substrate addition measured after 60 mins by amplex red reagent based fluorescence assay relative to control; conditions: 1 h
Adenosine receptor A2a [8] = target: T1, Adenosine receptor A2a; experiment: Antagonist activity at human A2A receptor expressed in CHO cells assessed as inhibition of NECA-stimulated cAMP accumulation at 1 uM preincubated for 15 mins followed by NECA addition measured after 15 mins by enzyme immunoassay; format: functional, cell-based; summary of the method: as §1
[9] = target: T2, Amine oxidase [flavin-containing] B; experiment: Inhibition of recombinant human MAO-B expressed in baculovirus infected BTI insect cells at 10 uM using tyramine as substrate preincubated for 30 mins followed by substrate addition measured after 60 mins by amplex red reagent based fluorescence assay; conditions: 1 h
Summary of the method: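 Human recombinant MAO-B (final 1 U/mL) in 50 mM Tris-HCl pH 7.5, 0.05% CHAPS, 1% DMSO. Compound added from DMSO stock and pre-incubated 30 min at room temperature. Reaction started with tyramine (10 µM in 2-fold mix) and run 60 min at room temperature. HRP (final 0.1 U/mL) plus Amplex Red (final 10 µM) added; resorufin read at ex 535/em 590 nm over 30 min.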

T1 sequence (P29274 whole entry): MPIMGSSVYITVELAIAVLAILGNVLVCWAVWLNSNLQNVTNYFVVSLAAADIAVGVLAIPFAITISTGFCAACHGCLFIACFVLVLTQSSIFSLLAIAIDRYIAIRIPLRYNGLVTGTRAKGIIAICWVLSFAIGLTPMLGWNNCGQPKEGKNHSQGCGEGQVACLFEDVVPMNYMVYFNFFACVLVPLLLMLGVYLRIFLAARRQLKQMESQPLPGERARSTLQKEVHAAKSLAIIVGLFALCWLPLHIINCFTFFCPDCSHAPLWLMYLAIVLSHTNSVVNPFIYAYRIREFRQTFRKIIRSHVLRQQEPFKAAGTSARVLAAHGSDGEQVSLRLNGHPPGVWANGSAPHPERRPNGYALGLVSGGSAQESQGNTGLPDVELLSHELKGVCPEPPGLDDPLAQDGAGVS

Row | SMILES | inhibition (Adenosine receptor A2a [1]) | pKi (Adenosine receptor A2a [2]) | further results
1 | Nc1nn(-c2ccccc2Cl)nc1C(=O)CCc1ccccc1 | inactive | 6.20 | –
2 | Cc1ccccc1C(=O)Nc1nc2ccccc2[nH]1 | inactive | – | –
3 | Cc1cccc(C(=O)Nc2nc3ccccc3[nH]2)c1 | inactive | – | –
4 | Cc1ccc2nc(NC(=O)c3ccccc3)[nH]c2c1 | inactive | – | –
5 | Cc1ccc(-n2nc(N)c(C(=O)CCc3ccccc3)n2)cc1 | inactive | – | –
6 | Cn1c(=O)c2c(nc(/C=C/c3cccc(Cl)c3)n2C)n(C)c1=O | – | – | Activity (SH-SY5Y): 13%
7 | COc1cccc(COC(=O)c2nn(-c3ccccc3)nc2N)c1 | – | 7.72 | inhibition (Adenosine receptor A2a [3]): Active; Activity (SH-SY5Y): 13%; inhibition (Adenosine receptor A2a [4]): > 60%
8 | Nc1nn(-c2ccccc2)nc1C(=O)NCc1ccccc1 | inactive | 7.64 | –
9 | COc1cccc2nc(NC(=O)c3ccccc3)[nH]c12 | inactive | 6.28 | –
10 | Cc1ccc(COC(=O)c2nn(-c3ccccc3)nc2N)cc1 | – | 6.82 | pIC50 [5]: 5.42; inhibition (INH) [6]: Active
11 | Nc1nn(-c2ccccc2)nc1C(=O)CCc1ccccc1 | inactive | 5.70 | –
12 | Nc1nn(-c2ccccc2)nc1C(=O)OCc1ccccc1 | – | 7.51 | inhibition at 30 µM [7]: > 70%; pIC50 [5]: 6.42; inhibition (Adenosine receptor A2a [4]): > 60%
13 | Cc1ccc(C(=O)Nc2nc3ccccc3[nH]2)cc1 | inactive | – | –
14 | O=C(Nc1nc2cccc(Cl)c2[nH]1)c1ccccc1 | – | 7.00 | inhibition (Adenosine receptor A2a [8]): Active; Activity (SH-SY5Y): 14%
15 | Nc1nn(-c2ccc(Cl)cc2)nc1C(=O)CCc1ccccc1 | inactive | – | –
16 | COc1cccc(C(=O)Nc2nc3ccccc3[nH]2)c1 | inactive | – | –
17 | Cc1ccccc1COC(=O)c1nn(-c2ccccc2)nc1N | – | 7.31 | pIC50 [5]: 6.30
18 | Nc1nn(-c2ccccc2)nc1C(=O)O | inactive | – | inhibition (INH) [9]: Not Active
19 | COc1cccc(CO)c1 | inactive | – | inhibition (INH) [9]: Not Active
20 | O=C(Nc1nc2ccccc2[nH]1)c1ccccc1O | inactive | – | –
21 | Cc1ccc(C(=O)Nc2nc3ccccc3[nH]2)cc1C | inactive | – | –
22 | Cc1cccc(-n2nc(N)c(C(=O)CCc3ccccc3)n2)c1 | inactive | 6.60 | –
23 | Cc1ccccc1-n1nc(N)c(C(=O)CCc2ccccc2)n1 | inactive | – | –
24 | C[C@@H]1Oc2ccc(Nc3ncnc4c3oc3ccccc34)cc2NC1=O | – | 5.92 | inhibition at 30 µM [7]: > 70%; pIC50 [5]: 5.77; inhibition (Adenosine receptor A2a [4]): > 60%
25 | O=C(Nc1nc2ccccc2[nH]1)c1ccccc1 | – | 5.57 | inhibition at 30 µM [7]: > 70%; pIC50 [5]: 5.30; inhibition (INH) [6]: Active; inhibition (Adenosine receptor A2a [4]): > 60%
